# Screening results: PubChem, The Scripps Research Institute Molecular Screening Center
# Most compounds without a hit are left out; they make up all but 2.3% or so of the library.
# TAAR1 antagonist = human TAAR1 antagonism | inhibition, % at 3 µM | 360,000 tested, 1.5% active | AID 624466 | CHO RD-HGA16 TAAR1, Fluo-8 calcium fluorescence, antagonist;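 active = inhibition above a per-plate cutoff, the mean inhibition of test compounds on that plate plus 3 SD, cut at about 49% in these data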;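 note: 0% = DMSO plus EC80 beta-PEA response and 100% = DMSO alone without agonist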
#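 Assay system: RD-HGA16 CHO cells with stable hTAAR1 and Gα16 / Reagent: EC80 β-phenethylamine stimulus / Doses: 3 µM, single point / Timing: dye loading 75 min at 37 °C, then 30 min room temperature / Measured by: Fluo-8 intracellular calcium dye fluorescence, real-time kinetic reads / Controls: vehicle wells and EC80 agonist wells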
# V1aR counter = activates human V1a receptor in oxytocin agonist counter-screen; P37288; CHO-V1R cells, Fluo-8 calcium fluorescence, agonist mode; 0% DMSO, 100% 3 nM vasopressin; activation, % at 3 µM; 320,000 tested, 0.25% active;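 active = activation above the mean activation of all tested compounds plus 3 SD, per screening run, cut at about 20% in these data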;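 note: signal is peak over basal fluorescence ratio across a 100 second FLIPR read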
# OXTR agonist = activates the human oxytocin receptor | 320,000 tested, 0.32% active | CHO-OTR cells, Fluo-8 calcium fluorescence; normalized: DMSO 0%, oxytocin 100% | AID 2435 | activation, % at 3 µM | P30559;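 active = activation above the mean of all tested compounds plus 3 SD, cutoff set per screening run, cut at about 20% in these data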;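 note: peak over basal fluorescence ratio from a 100 s FLIPR kinetic read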
# Target sequence (P30559 whole entry, looked up): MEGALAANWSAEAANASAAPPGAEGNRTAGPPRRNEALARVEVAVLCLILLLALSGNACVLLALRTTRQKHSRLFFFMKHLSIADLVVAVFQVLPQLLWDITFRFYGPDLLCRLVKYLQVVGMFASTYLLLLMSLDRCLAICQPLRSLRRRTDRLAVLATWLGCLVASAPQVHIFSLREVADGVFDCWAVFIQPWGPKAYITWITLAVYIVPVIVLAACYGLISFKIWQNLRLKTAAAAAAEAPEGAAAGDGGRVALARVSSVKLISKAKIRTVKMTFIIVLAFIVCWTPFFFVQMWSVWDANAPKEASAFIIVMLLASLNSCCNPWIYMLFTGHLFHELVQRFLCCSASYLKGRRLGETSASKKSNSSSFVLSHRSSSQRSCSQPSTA
# TAAR1 ag = agonists of human TAAR1; CHO RD-HGA16 TAAR1, Fluo-8 calcium fluorescence; vehicle wells 0%, saturating PEA agonist 100%; Q96RJ0; activation, % at 3 µM; 360,000 tested, 0.99% active;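 active = activation above the mean activation of all test compounds in the run plus 3 SD, cut at about 38% in these data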
#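 test system = CHO RD-HGA16 cells carrying human TAAR1 plus Gα16 | schedule = 17-24 h seeding, 75 min 37 °C dye, 30 min RT | compound dosing = 3 µM single concentration | control set = DMSO and PEA EC100 | replicates = n 1 | signal = Fluo-8 fluorescence, 5 s baseline then 140 s kinetic read | measure = percent activation vs PEA EC100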
# OXTR potentiate = potentiates the human oxytocin receptor response | 320,000 tested, 0.061% active | activation, % at 3 µM | AID 2445 | CHO-OTR cells, Fluo-8 calcium fluorescence, potentiator mode; 0% = oxytocin EC15, 100% = EC100 | P30559;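 active = activation above that plate's cutoff, the mean activation of tested compounds plus 3 SD, cut at about 6.6% in these data, passing the limit was not always enough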;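 note: 100% uses oxytocin at 75 nM as the full agonist control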
#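 Assay system: CHO-OTR cells, human receptor / Also added: oxytocin at about EC15, sub-maximal agonist stimulus / Dosing: single dose, 3.0 µM nominal final compound concentration / Incubation: 6 min pre-incubation, 100 s read / Technique: Fluo-8 calcium dye fluorescence / Read-out: % activation vs EC15 and EC100 oxytocin / Benchmarks: EC15 oxytocin low, 75 nM oxytocin high / Replicates: singlicate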
# TAAR1 ag confirm = confirmation of human TAAR1 agonists; 2,400 tested, 82% active; CHO RD-HGA16 TAAR1, Fluo-8 calcium fluorescence; scaled: DMSO 0%, maximal phenethylamine 100%; AID 651783; activation, % at 3 µM; shares compounds with TAAR1 ag;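 active = activation above a cutoff set at the run's mean compound activation plus 3 SD, cut at about 39% in these data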
# Ga16 nonsel ag = nonselective agonist in parental cells, TAAR1 agonist counter-screen; 2,400 tested, 50% active; activation, % at 3 µM; shares compounds with TAAR1 ag; CHO-Ga16 parental, Fluo-8 calcium fluorescence; normalized to maximal ATP response, DMSO zero;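 active = activation above the run cutoff, the mean activation over all tested wells plus 3 SD, cut at about 12% in these data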;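 note: 0% = DMSO wells and 100% = maximal ATP response on the peak over basal ratio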
# TAAR1 desensitize = counter-screen for human TAAR1 agonists: agonists that desensitize TAAR1. shares compounds with TAAR1 ag. CHO RD-HGA16 hTAAR1, Fluo-8 calcium, beta-PEA response inhibition. inhibition, % at 3 µM. 2,400 tested, 46% active. AID 651951;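 active = inhibition above the run cutoff, the mean inhibition of all test compounds plus 3 SD, cut at about 49% in these data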;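 note: beta-PEA stimulus applied at its EC80; loss of beta-PEA calcium signal after compound pretreatment read as receptor desensitization; 0% = DMSO with beta-PEA at EC80 and 100% = DMSO alone without agonist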
# Ga16 antag count = counter-screen for TAAR1 agonists: nonselective Ga16 antagonists; 2,400 tested, 39% active; inhibition, % at 3 µM; CHO-Ga16 ATP-induced calcium, Fluo-8 fluorescence; shares compounds with TAAR1 ag; AID 651952;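 active = inhibition above the plate's mean compound inhibition plus 3 SD, computed per plate, cut at about 22% in these data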;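 note: 0% = EC80 ATP with DMSO and 100% = DMSO wells without ATP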
# * hit, by the source's call; . = no result shown.
SMILES,TAAR1 antagonist,V1aR counter,OXTR agonist,TAAR1 ag,OXTR potentiate,TAAR1 ag confirm,Ga16 nonsel ag,TAAR1 desensitize,Ga16 antag count
O=C(C1CCCN(Cc2ccc([N+](=O)[O-])cc2)C1)N1CCCCC1 (configuration not stated),-9,1,2,7,-8,.,.,.,.
O=C(NCCc1ccccc1)c1ccc(CS(=O)(=O)Cc2ccccc2F)o1,32,1,1,55*,-3,83*,6,66*,9
CC1=CC(C)(C)N(C(=O)c2ccc(F)cc2)c2cc3c(cc21)OCO3,37,9,13,59*,-9,62*,41*,46,34*
O=C(CSc1nnc(CN2CCCC2)n1-c1ccccc1)c1ccc2c(c1)OCO2,10,0,-1,1,-6,.,.,.,.
COc1ccc(OC)c(CNS(=O)(=O)c2ccccc2Br)c1,-8,.,.,1,.,.,.,.,.
COC(=O)c1c(-n2c(C)cc(C=O)c2C)sc2c1CCCC2,72*,-1,-2,41*,3,-4,1,0,3
C[C@H](NC(=O)c1[nH]cnc1C(=O)N[C@H](C)c1ccccc1)c1ccccc1,25,2,4,47*,-7,41*,10,16,6
O=C(Nc1cccc(C(=O)Nc2ccc(Cl)cn2)c1)c1ccccc1,86*,1,-1,87*,-5,3,7,26,17
O=C(CNS(=O)(=O)c1ccc(F)c(Cl)c1)NCCc1ccccc1,-26,0,-1,45*,-16,65*,8,13,-1
O=C1/C(=C\c2ccc(Br)o2)Cc2ccccc21,32,-2,-2,50*,0,7,10,-12,-1
O=C(COc1ncnc2ccccc12)NC1CCCCC1,13,2,0,0,-3,.,.,.,.
COc1ccc(-c2cc(-c3cccnc3)c(C#N)c(N)n2)cc1,37,1,0,46*,-3,29,10,38,22*
COc1ccc(NC(=O)COc2cccc3c2CCNC3=O)cc1,2,.,.,1,.,.,.,.,.
CCN1CCN(c2ccc(NC(=O)CCc3c(C)nc4c(-c5ccccc5)c(C)nn4c3C)cc2)CC1,.,2,1,.,-8,.,8,.,6
C[C@@H]1CN([C@H](C)CO)C(=O)c2cc(NC(=O)Nc3ccc(F)cc3)ccc2O[C@@H](C)CCCCO[C@@H]1CN(C)C(=O)CCCN(C)C,-14,.,.,4,.,.,.,.,.
Cc1ccc(CNc2nc(NCC3CC3)nc3ccsc23)c(C)c1,19,.,.,17,.,.,.,.,.
CCc1c(-c2ccccc2OC)ncn1Cc1cccc(-c2ccccc2)c1,12,.,.,5,.,.,.,.,.
CCOCCC(=O)Nc1ccc2c(c1)c(=O)n(C)n2-c1ccccc1F,-1,.,.,1,.,.,.,.,.
O=S1(=O)CC(N2CCN(CC3CC3)CC2)CN1Cc1ccccc1 (configuration not stated),-9,.,.,1,.,.,.,.,.
O=S1(=O)CCN(CCc2ccccc2)CC1,-1,.,.,1,.,.,.,.,.
